# Measurements published in PMC10228170 (Journal of Pharmaceutical and Biomedical Analysis, 2023).
# Read-outs that look alike come from different tables or passages of the source. Marks after values point to notes of the source that are not given here.
# Assays:
# [1] = Pharmacokinetics of molnupiravir and NHC in rat blood and brain; format: in vivo; conditions: for concentration at 140 min: intravenous
# In short: (§1)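 Male Sprague-Dawley rats (200 ± 50 g) were fasted 12 h and anaesthetised with urethane 1 g/kg i.p. A blood probe (1.2 cm) sat in the jugular vein and a brain probe (0.7 cm) in the striatum (+0.2 AP, +3.0 ML, −7.5 DV from bregma). Both were perfused with ACD at 2.0 µL/min. Test compound 100 mg/kg i.v. via femoral vein. Dialysates collected every 20 min for 6 h; UHPLC-MS/MS (MRM); noncompartmental parameters; AUC ratios; n = 6.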
# [2] = format: in vivo; conditions: rat
# In short: as §1
# [3] = format: in vivo; conditions: male, Sprague-Dawley, rat, iv, 100 mg/kg
# In short: as §1
# [4] = prodrug molnupiravir, metabolized to NHC in vivo; cited from earlier work
# [5] = male, Sprague-Dawley, rat, blood (microdialysate), iv, 100 mg/kg
# [6] = male, Sprague-Dawley, rat, brain (striatum microdialysate), iv, 100 mg/kg
# [7] = male, Sprague-Dawley, blood (microdialysate), iv, 100 mg/kg
# [8] = male, Sprague-Dawley, blood dialysate, iv, 100 mg/kg
# [9] = male, Sprague-Dawley, brain (striatum microdialysate), iv, 100 mg/kg
# [10] = male, Sprague-Dawley, brain (striatum) dialysate, iv, 100 mg/kg
# [11] = brain (striatum microdialysate)
compound,measurement,setting,value
"CC(C)C(=O)OC[C@H]1O[C@@H](n2ccc(NO)nc2=O)[C@H](O)[C@@H]1O [Molnupiravir, molnupiravir]",AUC,[1]; [5],57200 ng·h/mL
same,Cmax,[1]; [5],192000 ± 24100 ng/mL
same,clearance,[1]; [5],32.1 ± 4.45 mL/min/kg
same,half-life,[1]; [5],9 ± 2 min
same,concentration at 140 min,"[1]; male, Sprague-Dawley, rat, blood dialysate, 100 mg/kg",49.2 ng/mL
same,MRT,"[1]; male, Sprague-Dawley, rat, blood dialysate, iv, 100 mg/kg",18 min
same,AUC,[1]; [6],318 ng·h/mL
same,Cmax,[1]; [6],390 ± 100 ng/mL
same,half-life,[1]; [6],10 ± 1 min
same,concentration at 140 min,"[1]; male, Sprague-Dawley, rat, brain (striatum) dialysate, 100 mg/kg",103 ng/mL
same,MRT,"[1]; male, Sprague-Dawley, rat, brain (striatum) dialysate, iv, 100 mg/kg",35 min
same,Tmax,"[1]; male, Sprague-Dawley, rat, brain (striatum) dialysate, iv, 100 mg/kg, Tmax, rat brain, molnupiravir 100 mg/kg i.v. alone",40 min
same,time of biotransformation of molnupiravir to NHC,"[1]; rat blood, molnupiravir 100 mg/kg i.v.",≤ 20 min
same,AUCbrain/AUCblood (blood-to-brain transfer ratio),"[1]; rat, molnupiravir 100 mg/kg i.v. alone",0.005 ± 0.001^b
same,MRT,[2]; [7],77 min
same,clearance,[2]; [7],16 ± 1.28 mL/min/kg
same,AUC,[2]; [8],110000 ng·h/mL
same,Cmax,[2]; [8],199000 ± 17000 ng/mL
same,half-life,[2]; [8],132 ± 32 min
same,MRT,[2]; [9],238 min
same,Tmax,[2]; [9],40 min
same,AUC,[2]; [10],1790 ng·h/mL
same,Cmax,[2]; [10],790 ± 220 ng/mL
same,half-life,[2]; [10],148 ± 34 min
same,AUCbrain/AUCblood (blood-to-brain transfer ratio),[2]; molnupiravir 100 mg/kg i.v. + BNPP 50 mg/kg i.v.,0.02 ± 0.004^a
same,AUC,[3]; blood (microdialysate),77400 ng·h/mL
same,Cmax,[3]; blood (microdialysate),185000 ± 18700 ng/mL
same,MRT,[3]; blood (microdialysate),29 min
same,clearance,[3]; blood (microdialysate),21.7 ± 0.66 mL/min/kg
same,half-life,[3]; blood (microdialysate),35 ± 10 min
same,AUC,[3]; [11],755 ng·h/mL
same,MRT,[3]; [11],53 min
same,Tmax,[3]; [11],40 min
same,half-life,[3]; [11],68 ± 22 min
same,Cmax,[3]; brain (striatum) dialysate,500 ± 90 ng/mL
same,bioavailability,[4],more than 90%
